Data as given in ChEMBL document CHEMBL4689842, “EUbOPEN Chemogenomics Library wave 1” (2021).
Where “and” joins values, the source holds several entries; their conditions need not be identical. Identical values can stand only once.

Test system: Fibroblast
Experiment: Multiplex assay against human fibroblast
Type: toxicity, cell-based
Procedure, shortened: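 Values for tubulin, mitochondrial-mass and membrane-permeability phenotypes are per cents of cells with healthy nuclei. These cells were identified by CellPathfinder machine-learning gating of live cells that had been stained at seeding with Hoechst33342, BioTracker Green Microtubule Cytoskeleton Dye, MitoTracker Red and Annexin V Alexa Fluor 680 and imaged on a CQ1 microscope at 37°C and 5% CO2 after compound addition. The gating first set Hoechst high-intensity objects apart from normal cells, then split normal cells into healthy, pyknosed or fragmented nuclei, and pyknosed cells into mitotic or apoptotic.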

[1] = 12 h, 1 µM, compound concentration 1 uM, replicate 1
[2] = 12 h, 1 µM, compound concentration 1 uM, replicate 2
[3] = 12 h, 10 µM, compound concentration 10 uM, replicate 1
[4] = 12 h, 10 µM, compound concentration 10 uM, replicate 2
[5] = 24 h, 1 µM, compound concentration 1 uM, replicate 1
[6] = 24 h, 1 µM, compound concentration 1 uM, replicate 2
[7] = 24 h, 10 µM, compound concentration 10 uM, replicate 1
[8] = 24 h, 10 µM, compound concentration 10 uM, replicate 2
[9] = 48 h, 10 µM, compound concentration 10 uM, replicate 1
[10] = 48 h, 10 µM, compound concentration 10 uM, replicate 2

SMILES: CC(=O)O[C@H]1C(=O)[C@@]2(C)[C@H]([C@H](OC(=O)c3ccccc3)[C@]3(O)C[C@H](OC(=O)[C@H](O)[C@@H](NC(=O)c4ccccc4)c4ccccc4)C(C)=C1C3(C)C)[C@]1(OC(C)=O)CO[C@@H]1C[C@@H]2O [PACLITAXEL]
- Population Apoptotic (%) [1]: 55% and 76%
- Population Fragmented Nuclei (%) [1]: 25% and 15%
- Population Healthy Nuclei (%) [1]: 66% and 75%
- Population Hoechst High Intensity Objects (%) [1]: 11% and 8%
- Population Membrane Permeable-Phenotype (%) [1]: 5%
- Population Mitochondria Different-Phenotype (%) [1]: 3% and 2%
- Population Mitotic Cells (%) [1]: 45% and 23%
- Population Normal (%) [1]: 88% and 91%
- Population Pyknosed Nuclei (%) [1]: 8% and 9%
- Population Tubulin-Different-Phenotype (%) [1]: 0%
- Total Cell Count [1]: 281 and 246
- Population Fragmented Nuclei (%) [2]: 46% and 34%
- Population Healthy Nuclei (%) [2]: 35% and 59%
- Population Hoechst High Intensity Objects (%) [2]: 32% and 39%
- Population Mitochondria Different-Phenotype (%) [2]: 10% and 15%
- Population Mitotic Cells (%) [2]: 40% and 100%
- Population Normal (%) [2]: 67% and 60%
- Population Pyknosed Nuclei (%) [2]: 18% and 6%
- Population Tubulin-Different-Phenotype (%) [2]: 10% and 26%
- Total Cell Count [2]: 80 and 73
- Population Apoptotic (%) [3]: 81% [middle of 4 runs]
- Population Fragmented Nuclei (%) [3]: 23% and 24%
- Population Healthy Nuclei (%) [3]: 61% [middle of 4 runs]
- Population Hoechst High Intensity Objects (%) [3]: 12% [middle of 4 runs]
- Population Membrane Permeable-Phenotype (%) [3]: 5% and 3%
- Population Mitochondria Different-Phenotype (%) [3]: 5% and 4% and 2%
- Population Mitotic Cells (%) [3]: 26% [middle of 4 runs]
- Population Normal (%) [3]: 88% and 90% and 79% and 87%
- Population Pyknosed Nuclei (%) [3]: 14% and 21% and 11%
- Total Cell Count [3]: 304 [middle of 4 runs]
- Population Fragmented Nuclei (%) [4]: 58% [middle of 4 runs]
- Population Healthy Nuclei (%) [4]: 42% [middle of 4 runs]
- Population Hoechst High Intensity Objects (%) [4]: 37% [middle of 4 runs]
- Population Normal (%) [4]: 68% and 62% and 51% and 72%
- Population Pyknosed Nuclei (%) [4]: 7% and 6% and 8%
- Population Tubulin-Different-Phenotype (%) [4]: 9% [middle of 4 runs]
- Total Cell Count [4]: 93 and 80 and 115
- Population Apoptotic (%) [5]: 48% and 38%
- Population Fragmented Nuclei (%) [5]: 18% and 13%
- Population Healthy Nuclei (%) [5]: 70% and 74%
- Population Hoechst High Intensity Objects (%) [5]: 14% and 13%
- Population Membrane Permeable-Phenotype (%) [5]: 5% and 4%
- Population Mitotic Cells (%) [5]: 52% and 61%
- Population Normal (%) [5]: 85% and 86%
- Population Pyknosed Nuclei (%) [5]: 11%
- Total Cell Count [5]: 264 and 252
- Population Fragmented Nuclei (%) [6]: 54% and 48%
- Population Healthy Nuclei (%) [6]: 28% and 48%
- Population Hoechst High Intensity Objects (%) [6]: 33% and 29%
- Population Membrane Permeable-Phenotype (%) [6]: 13% and 11%
- Population Mitochondria Different-Phenotype (%) [6]: 0% and 7%
- Population Mitotic Cells (%) [6]: 44% and 100%
- Population Normal (%) [6]: 66% and 70%
- Total Cell Count [6]: 80 and 77
- Population Apoptotic (%) [7]: 71% [middle of 4 runs]
- Population Fragmented Nuclei (%) [7]: 26% [middle of 4 runs]
- Population Healthy Nuclei (%) [7]: 64% [middle of 4 runs]
- Population Hoechst High Intensity Objects (%) [7]: 15% [middle of 4 runs]
- Population Mitochondria Different-Phenotype (%) [7]: 2% and 0%
- Population Normal (%) [7]: 85% and 87% and 84% and 75%
- Population Pyknosed Nuclei (%) [7]: 16% and 15%
- Total Cell Count [7]: 291 and 285 and 333
- Population Apoptotic (%) [8]: 44% [middle of 4 runs]
- Population Fragmented Nuclei (%) [8]: 62% [middle of 4 runs]
- Population Healthy Nuclei (%) [8]: 40% and 28% and 26%
- Population Hoechst High Intensity Objects (%) [8]: 35% [middle of 4 runs]
- Population Membrane Permeable-Phenotype (%) [8]: 17% [middle of 4 runs]
- Population Normal (%) [8]: 68% and 64% and 53% and 72%
- Population Pyknosed Nuclei (%) [8]: 11% [middle of 4 runs]
- Total Cell Count [8]: 93 [middle of 4 runs]

SMILES: CNC(=O)c1nn(C)c2c1C(C)(C)Cc1cnc(Nc3ccc(N4CCN(C)CC4)cc3)nc1-2 [MILCICLIB]
- Population Apoptotic (%) [1]: 74%
- Population Fragmented Nuclei (%) [1]: 26%
- Population Healthy Nuclei (%) [1]: 59%
- Population Hoechst High Intensity Objects (%) [1]: 6%
- Population Membrane Permeable-Phenotype (%) [1]: 15%
- Population Mitochondria Different-Phenotype (%) [1]: 7%
- Population Mitotic Cells (%) [1]: 25%
- Population Normal (%) [1]: 93%
- Population Pyknosed Nuclei (%) [1]: 14%
- Population Tubulin-Different-Phenotype (%) [1]: 30%
- Total Cell Count [1]: 202
- Population Apoptotic (%) [2]: 100%
- Population Fragmented Nuclei (%) [2]: 64%
- Population Healthy Nuclei (%) [2]: 34%
- Population Hoechst High Intensity Objects (%) [2]: 34%
- Population Membrane Permeable-Phenotype (%) [2]: 13%
- Population Mitochondria Different-Phenotype (%) [2]: 31%
- Population Mitotic Cells (%) [2]: 0%
- Population Normal (%) [2]: 65%
- Population Pyknosed Nuclei (%) [2]: 1%
- Population Tubulin-Different-Phenotype (%) [2]: 54%
- Total Cell Count [2]: 97
- Population Apoptotic (%) [3]: 61% and 65% and 87%
- Population Fragmented Nuclei (%) [3]: 29% and 25% and 26%
- Population Healthy Nuclei (%) [3]: 40% and 48% and 55%
- Population Hoechst High Intensity Objects (%) [3]: 11% and 12% and 13%
- Population Mitochondria Different-Phenotype (%) [3]: 14% and 12% and 10%
- Population Normal (%) [3]: 88% and 87% and 86%
- Population Pyknosed Nuclei (%) [3]: 30% and 25% and 18%
- Population Tubulin-Different-Phenotype (%) [3]: 77% and 74% and 40%
- Population Apoptotic (%) [4]: 66% and 73% and 60%
- Population Healthy Nuclei (%) [4]: 30% and 54% and 62%
- Population Mitotic Cells (%) [4]: 33% and 26% and 40%
- Population Normal (%) [4]: 70% and 90% and 97%
- Total Cell Count [4]: 99 and 122 and 65
- Population Apoptotic (%) [5]: 78%
- Population Fragmented Nuclei (%) [5]: 27%
- Population Healthy Nuclei (%) [5]: 57%
- Population Hoechst High Intensity Objects (%) [5]: 12%
- Population Membrane Permeable-Phenotype (%) [5]: 7%
- Population Mitochondria Different-Phenotype (%) [5]: 13%
- Population Mitotic Cells (%) [5]: 21%
- Population Normal (%) [5]: 87%
- Population Pyknosed Nuclei (%) [5]: 14%
- Population Tubulin-Different-Phenotype (%) [5]: 33%
- Total Cell Count [5]: 224
- Population Apoptotic (%) [6]: 50%
- Population Fragmented Nuclei (%) [6]: 60%
- Population Healthy Nuclei (%) [6]: 33%
- Population Hoechst High Intensity Objects (%) [6]: 33%
- Population Membrane Permeable-Phenotype (%) [6]: 10%
- Population Mitochondria Different-Phenotype (%) [6]: 30%
- Population Mitotic Cells (%) [6]: 50%
- Population Normal (%) [6]: 66%
- Population Pyknosed Nuclei (%) [6]: 6%
- Population Tubulin-Different-Phenotype (%) [6]: 40%
- Total Cell Count [6]: 90
- Population Apoptotic (%) [7]: 84% and 46% and 60%
- Population Fragmented Nuclei (%) [7]: 37% and 29% and 34%
- Population Healthy Nuclei (%) [7]: 47% and 50%
- Population Hoechst High Intensity Objects (%) [7]: 20% and 12% and 15%
- Population Mitochondria Different-Phenotype (%) [7]: 16% and 28% and 27%
- Population Normal (%) [7]: 79% and 87% and 84%
- Population Pyknosed Nuclei (%) [7]: 15% and 22%
- Population Tubulin-Different-Phenotype (%) [7]: 46% and 80% and 58%
- Population Apoptotic (%) [8]: 50% and 66% and 86%
- Population Healthy Nuclei (%) [8]: 34% and 49% and 61%
- Population Hoechst High Intensity Objects (%) [8]: 18%
- Population Normal (%) [8]: 81%
- Population Tubulin-Different-Phenotype (%) [8]: 35% and 100%
- Total Cell Count [8]: 110 and 78 and 118
- Population Apoptotic (%) [9]: 25% and 33%
- Population Fragmented Nuclei (%) [9]: 45% and 39%
- Population Healthy Nuclei (%) [9]: 42% and 49%
- Population Hoechst High Intensity Objects (%) [9]: 15% and 19%
- Population Membrane Permeable-Phenotype (%) [9]: 22% and 10%
- Population Mitochondria Different-Phenotype (%) [9]: 15% and 22%
- Population Mitotic Cells (%) [9]: 75% and 66%
- Population Normal (%) [9]: 84% and 80%
- Population Pyknosed Nuclei (%) [9]: 11%
- Population Tubulin-Different-Phenotype (%) [9]: 68% and 80%
- Total Cell Count [9]: 124 and 166
- Population Apoptotic (%) [10]: 66%
- Population Fragmented Nuclei (%) [10]: 35% and 36%
- Population Healthy Nuclei (%) [10]: 62% and 60%
- Population Hoechst High Intensity Objects (%) [10]: 18% and 14%
- Population Membrane Permeable-Phenotype (%) [10]: 16% and 11%
- Population Mitochondria Different-Phenotype (%) [10]: 11% and 17%
- Population Mitotic Cells (%) [10]: 33%
- Population Normal (%) [10]: 81% and 85%
- Population Pyknosed Nuclei (%) [10]: 2%
- Population Tubulin-Different-Phenotype (%) [10]: 84% and 96%
- Total Cell Count [10]: 169 and 170
